A short description of data set [1]: Inhibition of Leishmania donovani NMT using p60 SRC(2 to […]) as substrate by CPM dye based fluorescence assay.
Data set [2] deals with Leishmania donovani. Put plainly: Effect on total NMT expression in Leishmania donovani MHOM/ET/67/HU3 intracellular amastigotes after 12 hrs in presence of YnMyr by Western blot analysis. The class given is ADME, organism-based. A digest of the protocol:
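Amastigotes from spleens of Rag-2−/− mice, isolated by saponin lysis, seeded at 7.5 × 10⁷/mL in RPMI/10% FCS with inhibitor for 1 h at 37 °C. Then resuspended in fresh medium with inhibitor plus YnMyr (50 μM final) for 12 h. Lysates were click-labelled and run on SDS-PAGE, then immunoblotted with anti-LdNMT antibody.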
In general terms: Immunoblotting shows a protein as a band on a membrane.

Data set [3] relates to Leishmania donovani. Put plainly: Antileishmanial activity against Leishmania donovani MHOM/ET/67/HU3 intracellular amastigotes measured after 72 hrs by alamar blue dye based fluorescence assay. The class given is functional, organism-based. The following applies: MHOM/ET/67/HU3, 72 h. A digest of the protocol:
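Ex vivo L. donovani LV9 amastigotes, kept by serial passage in Rag-2−/− mice, isolated from infected spleens by homogenization and saponin lysis. Plated at 4 × 10⁵ per well in RPMI with 20% heat-inactivated FCS, adenine, 20 mM MES (pH 5.5), hemin, biopterin and biotin.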
In general terms: Alamar Blue is a resazurin reagent that responds to reducing activity.

With `CN1CCC(N(C)c2nc(N(C)CCC#N)c3ccccc3n2)C1` (stereo not drawn), the half-inhibitory concentration (IC50) (in general, the concentration that inhibits the measured activity by half) in data set [1] stood at 9.5 µM. The Activity result with Leishmania donovani [2] is on record as “Non-Toxic”. For the same compound, it took 6.6 µM to reach a half-maximal effect in the data set with Leishmania donovani [3] (EC50).

The values above are taken from ChEMBL document CHEMBL4610124, “Novel Thienopyrimidine Inhibitors of Leishmania N-Myristoyltransferase with On-Target Activity in Intracellular Amastigotes” (J Med Chem, 2020).
